# Tests used:
# Dihydrofolate reductase [1] = molecular target: T1, Dihydrofolate reductase (Rattus norvegicus, UniProt Q920D2); test: Inhibitory activity against cell free dihydrofolate reductase (DHFR) from rat; details: for IC50: read-out: I50
# T1 sequence (Q920D2 whole entry): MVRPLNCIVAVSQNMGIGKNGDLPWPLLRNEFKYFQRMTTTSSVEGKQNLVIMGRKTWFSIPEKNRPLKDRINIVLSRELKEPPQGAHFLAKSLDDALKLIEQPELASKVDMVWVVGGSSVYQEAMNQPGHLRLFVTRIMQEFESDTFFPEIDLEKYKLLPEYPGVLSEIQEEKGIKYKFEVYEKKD
# Dihydrofolate reductase [2] = molecular target: T2, Dihydrofolate reductase (Candida albicans, UniProt P22906); test: Inhibitory activity against cell free dihydrofolate reductase (DHFR) from Candida albicans; details: read-out: I50
# T2 sequence (P22906 whole entry): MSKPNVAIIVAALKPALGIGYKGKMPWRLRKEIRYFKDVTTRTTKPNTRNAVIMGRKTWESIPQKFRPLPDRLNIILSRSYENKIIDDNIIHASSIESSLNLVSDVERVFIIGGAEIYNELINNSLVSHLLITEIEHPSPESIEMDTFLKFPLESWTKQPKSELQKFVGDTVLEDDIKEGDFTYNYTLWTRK
# Candida albicans [3] = test: Inhibitory effect on Candida albicans YEM15 CDR1CDR2up Strain; assay type: functional
# Outline: (§1)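 MICs were determined by serial dilution in RPMI medium. MIC is the lowest concentration giving culture turbidity ≤20% of the control culture.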
# Candida albicans [4] = test: Inhibitory effect on Candida albicans wild type YEM30 Strain; assay type: functional; outline: as §1
# Candida albicans [5] = test: Inhibitory effect on Candida albicans YEM13 BENup Strain; assay type: functional; outline: as §1
# Candida albicans [6] = test: Inhibitory effect on Candida albicans YEM12 Strain; assay type: functional; outline: as §1
# Nakaseomyces glabratus [7] = test: Inhibitory effect on Candida glabrata YEM88 CgCDR1 CgCDR2up Strain; assay type: functional
# Outline: (§2)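 For C. glabrata strains, MICs were determined by serial dilution in RPMI medium and read after 48 h. MIC is the lowest concentration giving turbidity ≤20% of the control culture.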
# Candida albicans [8] = test: Inhibitory effect on Candida albicans wild type YEM14 Strain; assay type: functional; outline: as §1
# Nakaseomyces glabratus [9] = test: Inhibitory effect on Candida glabrata YEM75 WT Strain; assay type: functional; outline: as §2
# Candida albicans [10] = test: Inhibitory effect on Candida albicans YEM27 quad deletion Strain; assay type: functional; outline: as §1
# Nakaseomyces glabratus [11] = test: Inhibitory effect on Candida glabrata YEM216 pCDR1pCDR2pBEN YEM75 WT Strain; assay type: functional; outline: as §2
# [12] = Inhibitory activity against dihydropteroic acid synthase (SYN) from Escherichia coli; details: read-out: I50
# [13] = Inhibitory activity against dihydropteroic acid synthase (SYN) from Mycobacterium lufu (DDS resistant); details: read-out: I50
# [14] = Inhibitory activity against dihydropteroic acid synthase (SYN) from Mycobacterium lufu (DDS sensitive); details: read-out: I50
# [15] = Inhibitory activity against dihydropteroic acid synthase (SYN) from candida albicans; details: read-out: I50
# Outline: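 Partially purified SYN extract was prepared from C. albicans ATCC 11651 and incubated with sulfones at pH 8.4. Periodic samples were quenched with trichloroacetic acid, and folate formed was quantified by bioassay with folate-requiring Streptococcus faecium. I50 is the concentration giving a 50% decrease in dihydropteroic acid production versus the uninhibited control.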
# [16] = molecular target: T3, Dihydropteroate synthetase, putative (Plasmodium berghei str. ANKA, UniProt A0A113T0T6); test: Inhibitory activity against dihydropteroic acid synthase (SYN) from Plasmodium berghei; details: read-out: I50
# T3 sequence (A0A113T0T6 whole entry): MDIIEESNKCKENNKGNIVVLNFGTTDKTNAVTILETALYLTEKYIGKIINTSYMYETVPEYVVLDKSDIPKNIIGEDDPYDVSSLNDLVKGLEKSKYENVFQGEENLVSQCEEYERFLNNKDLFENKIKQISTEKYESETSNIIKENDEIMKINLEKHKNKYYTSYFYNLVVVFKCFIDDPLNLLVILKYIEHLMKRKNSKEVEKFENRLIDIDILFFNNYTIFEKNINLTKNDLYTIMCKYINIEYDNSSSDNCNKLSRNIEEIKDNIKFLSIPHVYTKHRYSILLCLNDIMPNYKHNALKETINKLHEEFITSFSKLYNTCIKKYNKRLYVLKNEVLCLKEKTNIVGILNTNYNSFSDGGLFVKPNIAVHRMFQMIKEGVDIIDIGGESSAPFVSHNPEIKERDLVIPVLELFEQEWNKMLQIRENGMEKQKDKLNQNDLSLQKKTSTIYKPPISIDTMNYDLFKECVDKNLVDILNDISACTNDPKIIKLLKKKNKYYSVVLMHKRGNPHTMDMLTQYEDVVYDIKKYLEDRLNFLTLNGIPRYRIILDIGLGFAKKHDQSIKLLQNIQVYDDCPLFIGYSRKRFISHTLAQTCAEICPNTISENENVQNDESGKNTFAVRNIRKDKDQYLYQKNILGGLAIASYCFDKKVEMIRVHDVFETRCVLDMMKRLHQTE
# [17] = molecular target: Dihydrofolate reductase (Mycobacterium lufu); test: Inhibitory activity against cell free dihydrofolate reductase (DHFR) from Mycobacterium lufu
smiles,measurement,setting,value
Nc1ncc(NCc2cccc3ccccc23)c(N)n1,IC50,Dihydrofolate reductase [1],5.9 µM
same,IC50,Dihydrofolate reductase [2],1.39 µM
Cc1nc(N)nc(N)c1CCc1ccccc1,IC50,Dihydrofolate reductase [1],12.8 µM
same,IC50,Dihydrofolate reductase [2],4.2 µM
Nc1ncc(OCc2ccccc2Cl)c(N)n1,IC50,Dihydrofolate reductase [1],3.53 µM
same,IC50,Dihydrofolate reductase [2],0.73 µM
COc1cc(Cc2cnc(N)nc2N)ccc1OCCCCN1C(=O)c2ccccc2C1=O,MIC,Candida albicans [3],> 64 µg/mL
same,MIC,Candida albicans [4],> 64 µg/mL
same,MIC,Candida albicans [5],> 64 µg/mL
same,MIC,Candida albicans [6],> 64 µg/mL
same,MIC,Nakaseomyces glabratus [7],> 64 µg/mL
same,IC50,Dihydrofolate reductase [1],1.81 µM
same,MIC,Candida albicans [8],> 64 µg/mL
same,MIC,Nakaseomyces glabratus [9],> 64 µg/mL
same,MIC,Candida albicans [10],> 64 µg/mL
same,MIC,Nakaseomyces glabratus [11],> 64 µg/mL
same,IC50,Dihydrofolate reductase [2],0.031 µM
COC(=O)CNc1ccc(S(=O)(=O)c2ccc(N)cc2)cc1,IC50,[12],101 µM
same,IC50,[13],2.63 µM
same,IC50,[14],2.24 µM
same,IC50,[15],1.33 µM
Nc1ncc(OCc2ccc(OCCCCN3C(=O)c4ccccc4C3=O)cc2)c(N)n1,IC50,Dihydrofolate reductase [1],6.07 µM
same,IC50,Dihydrofolate reductase [2],0.078 µM
Cc1nc(N)nc(N)c1CCCc1ccccc1,IC50,Dihydrofolate reductase [1],0.82 µM
same,IC50,Dihydrofolate reductase [2],9.9 µM
OC(Cn1cncn1)(Cn1cncn1)c1ccc(F)cc1F [FLUCONAZOLE],MIC,Candida albicans [3],64 µg/mL
same,MIC,Candida albicans [4],2 µg/mL
same,MIC,Candida albicans [5],64 µg/mL
same,MIC,Candida albicans [6],1 µg/mL
same,MIC,Candida albicans [8],64 µg/mL
same,MIC,Candida albicans [10],≤ 0.25 µg/mL
Nc1ncc(Cc2ccccc2)c(N)n1,I50,Dihydrofolate reductase [1],115.3 uM l-1
same,IC50,Dihydrofolate reductase [2],90.5 µM
COc1cc(Cc2cnc(N)nc2N)cc(OC)c1OCCCNc1ccc(N(C)C)cc1,IC50,Dihydrofolate reductase [2],0.97 µM
Nc1ccc(S(=O)(=O)c2ccc(NCC(=O)O)cc2)cc1 [ACEDIASULFONE],IC50,[12],37.1 µM
same,IC50,[13],0.82 µM
same,IC50,[14],0.87 µM
same,IC50,[16],17.8 µM
same,IC50,[15],1.22 µM
Nc1ncc(NCc2ccccc2)c(N)n1,IC50,Dihydrofolate reductase [1],58.2 µM
same,I50,[17],105 uM l-1
same,IC50,Dihydrofolate reductase [2],7.94 µM
Nc1ncc(NCc2cccc(Cl)c2)c(N)n1,IC50,Dihydrofolate reductase [1],49.8 µM
same,IC50,Dihydrofolate reductase [2],13.9 µM
Nc1ncc(NCc2ccccc2Cl)c(N)n1,IC50,Dihydrofolate reductase [1],71.5 µM
same,IC50,Dihydrofolate reductase [2],6.63 µM
Nc1ncc(Cc2cccc3ccccc23)c(N)n1,IC50,Dihydrofolate reductase [1],29.4 µM
same,IC50,Dihydrofolate reductase [2],53.5 µM
Nc1ccc(S(=O)(=O)c2ccc(Cl)cc2)cc1,IC50,[13],18.7 µM
same,IC50,[14],13 µM
same,IC50,[15],14.3 µM
Nc1ncc(CCc2ccccc2)c(N)n1,IC50,Dihydrofolate reductase [1],39.9 µM
same,IC50,Dihydrofolate reductase [2],3.37 µM
COc1ccc(COc2cnc(N)nc2N)cc1,IC50,Dihydrofolate reductase [1],99.7 µM
same,IC50,Dihydrofolate reductase [2],26.1 µM
Nc1ncc(OCc2ccc(OCCCN3C(=O)c4ccccc4C3=O)cc2)c(N)n1,IC50,Dihydrofolate reductase [1],15.7 µM
same,IC50,Dihydrofolate reductase [2],0.619 µM
COc1cc(COc2cnc(N)nc2N)ccc1OCCCc1ccccc1,IC50,Dihydrofolate reductase [1],58.3 µM
same,IC50,Dihydrofolate reductase [2],6.13 µM
Nc1ccc(S(=O)(=O)c2ccccc2)cc1,IC50,[12],116 µM
same,IC50,[13],12 µM
same,IC50,[14],12.1 µM
same,IC50,[16],104 µM
same,IC50,[15],13.3 µM
COc1ccc(CCc2cnc(N)nc2N)cc1OC,I50,Dihydrofolate reductase [1],315.3 uM l-1
same,IC50,Dihydrofolate reductase [2],35.4 µM
COC(=O)c1ccc(S(=O)(=O)c2ccc(N)cc2)cc1,IC50,[12],149 µM
same,IC50,[13],13.8 µM
same,IC50,[14],11.8 µM
same,IC50,[16],147 µM
Cc1ccc(S(=O)(=O)NCCCCOc2ccc(Cc3cnc(N)nc3N)cc2)cc1,IC50,Dihydrofolate reductase [1],1.72 µM
same,IC50,Dihydrofolate reductase [2],0.581 µM
Nc1ncc(NCc2ccc3ccccc3c2)c(N)n1,IC50,Dihydrofolate reductase [1],71.3 µM
same,IC50,Dihydrofolate reductase [2],16.1 µM
Cc1ccc(S(=O)(=O)NCCCOc2ccc(COc3cnc(N)nc3N)cc2)cc1,IC50,Dihydrofolate reductase [1],4.43 µM
same,IC50,Dihydrofolate reductase [2],0.435 µM
CCNc1ccc(S(=O)(=O)c2ccc(N)cc2)cc1,IC50,[12],41.7 µM
same,IC50,[13],1.48 µM
same,IC50,[14],2.75 µM
same,IC50,[15],3.16 µM

# — ChEMBL document CHEMBL1139439, “Folate-synthesizing enzyme system as target for development of inhibitors and inhibitor combinations against Candida albicans-synthesis and biological activity of new 2,4-diaminopyrimidines and 4'-substituted 4-aminodiphenyl sulfones” (J Med Chem, 2004)
